Source: paper PMC9948202 (ACS Omega, 2023)

Legend:
hNTS2 = details: cited from earlier work
hNTS1 = details: read-out: Ki toward hNTS1; cited from earlier work
NTS1 = details: cited from earlier work
NTS2 = NTS2 (Homo sapiens, UniProt O95665); assay: Calcium imaging assay; format: cell-based
In short: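 HT-29 cells grown overnight on glass slides (5 × 10^5 cells, 37 °C, 5% CO2), loaded 30 min in the dark with 100 μM fluo-8 AM, 0.4% pluronic acid and 2.5 mM probenecid in RPMI. Perfused with bicarbonate-glucose buffer (95% O2/5% CO2, pH 7.4, room temperature), washed 10 min. Test compound 10–11 to 10–5 M by rapid perfusion; levocabastine as positive control. Ex 490/Em 514 nm; ΔF/F (%) vs baseline, normalized to levocabastine stimulation; twice in duplicate, 20 cells analysed.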

Sequence of NTS2 (O95665 whole entry, the tested form may be a part): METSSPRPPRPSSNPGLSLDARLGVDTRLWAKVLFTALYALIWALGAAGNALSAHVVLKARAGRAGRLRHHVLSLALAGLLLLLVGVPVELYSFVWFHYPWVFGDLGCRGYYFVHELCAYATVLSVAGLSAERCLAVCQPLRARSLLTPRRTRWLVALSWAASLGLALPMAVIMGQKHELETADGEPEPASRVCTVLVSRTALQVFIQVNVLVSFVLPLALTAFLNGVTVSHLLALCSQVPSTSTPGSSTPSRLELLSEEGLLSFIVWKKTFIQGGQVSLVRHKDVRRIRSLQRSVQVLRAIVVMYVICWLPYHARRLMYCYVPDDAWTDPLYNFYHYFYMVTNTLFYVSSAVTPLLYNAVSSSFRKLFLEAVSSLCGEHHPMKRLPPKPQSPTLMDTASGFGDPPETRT

Row | Compound | selectivity index hNTS1/hNTS2 (hNTS2) | Ki (hNTS2; read-out: Ki toward hNTS2) [nM] | Ki (hNTS1) [nM] | hypothermic effect (NTS1) | EC50 (NTS2) [nM]
1 | H-Lys-Lys-Pro-(D)Trp-Ile-TMSAla-OH [JMV 5504] | 423 | 8.5 | 3600 | no hypothermic effect | 
2 | C[C@@H]1CN([C@H]2CC[C@](C#N)(c3ccc(F)cc3)CC2)CC[C@]1(C(=O)O)c1ccccc1 [levocabastine] |  |  |  |  | 118
